Two compounds from ChEMBL document CHEMBL4400568, “The design of 1,4-naphthoquinone derivatives and mechanisms underlying apoptosis induction through ROS-dependent MAPK/Akt/STAT3 pathways in human lung cancer cells” (Bioorg Med Chem, 2019) can be followed below.

The nature of data set [1]: Cytotoxicity against human QSG7701 cells assessed as reduction in cell viability after 24 hrs by MTT assay. In kind it is cell-based. An outline of the steps: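 Log-phase cells seeded at 1 × 10⁴ per well. Lung cancer lines (A549, NCI-H23, NCI-H460) and normal lines (IMR-90, QSG-7701, HEK-293A) each exposed to 1, 3, 10, 30 and 100 μM for 24 h. MTT (5 mg/mL stock) added for 2 h at 37°C, formazan dissolved in DMSO, absorbance read at 490 nm. Three independent experiments, mean ± SD.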
On the technique in general: Formazan colour is commonly taken as a measure of viable cells.

The test system of data set [2] is A549. Put plainly: Induction of apoptosis in human A549 cells assessed as nuclear condensation at 3 uM by Annexin V-FITC/propidium iodide staining-based flow cytometric analysis. Type of data set: functional, cell-based. The conditions noted are these: TDE = time-dependent effect. An outline of the steps:
(§1)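 A549 cells seeded at 1 × 10⁵ cells/well, exposed to 3 μM for 3, 6, 12 and 24 h. Then incubated in binding buffer and stained with Annexin V-FITC and PI for 20 min in the dark. Apoptotic cells were scored by fluorescence microscopy and flow cytometry. Three independent experiments, mean ± SD.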
(In general: Flow cytometry measures light scatter and fluorescence of single cells or particles in a stream.)

Data set [3] concerns A549. Put plainly: Induction of apoptosis in human A549 cells assessed as increase in cleaved caspase-3 expression at 3 uM by Western blot analysis. In kind it is functional, cell-based. The conditions noted are these: TDE = time-dependent effect. In a few lines:
(§2)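 A549 cells exposed to 3 μM for 3, 6, 12 or 24 h; where NAC is used, 10 mM NAC is added 30 min before 24 h treatment. Lysate protein (30 μg) is run on 12% SDS-PAGE, blotted to nitrocellulose, blocked in 5% milk, primary antibody overnight at 4°C, then HRP anti-IgG. β-actin loading control; densitometry; three independent experiments, mean ± SD.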

Data set [4] has as its system A549. Description: Induction of apoptosis in human A549 cells assessed as early apoptotic cells at 3 uM after 3 hrs by Annexin V-FITC/propidium iodide staining-based flow cytometric analysis (reference value: 2.73%). Type of data set: functional.
Data set [5] deals with A549. Description: Cell cycle arrest in human A549 cells assessed as increase in p21 levels at 3 uM by Western blot analysis. In kind it is functional, cell-based. The conditions noted are these: TDE = time-dependent effect. In a few lines: as §2
A general note: A western blot detects proteins with antibodies after separation by electrophoresis.

Data set [6] deals with T1, c-Jun N-terminal kinase, JNK (Homo sapiens) (UniProt P45983+P53779+P45984). Description: Modulation of JNK in human A549 cells assessed as decrease in STAT3 phosphorylation measured after 24 hrs in presence of JNK inhibitor SP600125 by Western blot analysis. Type of data set: cell-based. An outline of the steps: (§3)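 A549 cells pre-incubated for 30 min with 12.1 μM kinase inhibitor: SB203580 (p38), SP600125 (JNK), FR180204 (ERK) or LY10249 (Akt). Compound treatment followed for 24 h. Lysates (30 μg protein) analysed by 12% SDS-PAGE and nitrocellulose immunoblot with HRP detection. Three independent experiments, mean ± SD.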

The target of data set [7] is T1, c-Jun N-terminal kinase, JNK (Homo sapiens). Put plainly: Modulation of JNK in human A549 cells assessed as increase in cleaved caspase-3 measured after 24 hrs in presence of JNK inhibitor-SP600125 by Western blot analysis. In kind it is cell-based.
Data set [8] addresses RAC-alpha serine/threonine-protein kinase (Homo sapiens) (UniProt P31749). Put plainly: Modulation of AKT in human A549 cells assessed as increase in p27 levels measured after 24 hrs in presence of Akt inhibitor-LY10249 by Western blot analysis. Type of data set: cell-based. In a few lines:
as §3

Data set [9] has as its system A549. Put plainly: Induction of ROS generation in human A549 cells assessed as intracellular ROS level at 3 uM after 6 hrs by DCFH-DA staining-based flow cytometric analysis (reference value: 51.8%). Type of data set: functional. An outline of the steps: (§4)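 A549 cells loaded with DCFH-DA (10 μM per legend) for 30 min, then exposed to 3 μM at 37°C for 3, 6, 12 or 24 h. After two PBS washes, intracellular fluorescence is quantified by flow cytometry. Three independent experiments, mean ± SD.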

For data set [10], the system named is A549. Description: Induction of ROS generation in human A549 cells assessed as intracellular ROS level at 3 uM after 12 hrs by DCFH-DA staining-based flow cytometric analysis (reference value: 51.8%). In kind it is functional. In a few lines:
as §4

Data set [11] deals with A549. Put plainly: Induction of apoptosis in human A549 cells assessed as increase in cleaved caspase-3 at 3 uM measured after 24 hrs in presence of NAC by Western blot analysis. In kind it is functional, cell-based. An outline of the steps: as §2
For data set [12], the system named is A549. Put plainly: Induction of apoptosis in human A549 cells assessed as increase in cleaved PARP at 3 uM measured after 24 hrs in presence of NAC by Western blot analysis. Type of data set: functional, cell-based. In a few lines:
as §2

In data set [13] the test system is A549. Description: Induction of apoptosis in human A549 cells at 3 uM by Annexin V-FITC/propidium iodide staining-based flow cytometric analysis. The conditions noted are these: TDE = time-dependent effect. Type of data set: functional, cell-based. In a few lines:
as §1

Calls of active or inactive are those of the source. The calls are words filed in the database; no cut-off is given here.

RAC-alpha serine/threonine-protein kinase (Homo sapiens), sequence (P31749 whole entry): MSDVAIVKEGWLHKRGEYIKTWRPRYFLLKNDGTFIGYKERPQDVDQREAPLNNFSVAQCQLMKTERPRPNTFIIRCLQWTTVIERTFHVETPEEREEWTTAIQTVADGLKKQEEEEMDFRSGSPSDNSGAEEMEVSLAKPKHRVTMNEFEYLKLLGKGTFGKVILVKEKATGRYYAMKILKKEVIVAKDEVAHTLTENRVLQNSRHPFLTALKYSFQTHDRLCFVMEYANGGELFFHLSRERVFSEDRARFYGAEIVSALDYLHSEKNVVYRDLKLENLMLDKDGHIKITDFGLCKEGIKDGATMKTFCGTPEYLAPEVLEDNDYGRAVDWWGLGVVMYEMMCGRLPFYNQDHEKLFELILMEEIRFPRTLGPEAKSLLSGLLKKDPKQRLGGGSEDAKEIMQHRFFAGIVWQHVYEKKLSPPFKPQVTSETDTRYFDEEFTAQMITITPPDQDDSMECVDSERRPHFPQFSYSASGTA

For the compound `CCCS(=O)(=O)C12OC1C(=O)c1c(OC)ccc(OC)c1C2=O` (stereo unspecified), the Activity result is “Non-Toxic” in [1]; “Tde” in the data set with A549 [2]; “Tde” with A549 [3]; 13.29% with A549 [4]; “Tde” with A549 [5]; 60.04% with A549 [9]. Moreover, the values for the Activity with A549 [10] and in the data set with A549 [13] were 68.59% and “Tde”, respectively. Moreover, the outcome (in [6]; in data set [7]; with A549 [11]; with A549 [12]) was inactive. Also, the result in [8] was Active.

Regarding `CCCCCCCCCS(=O)(=O)C12OC1C(=O)c1c(OC)ccc(OC)c1C2=O` (stereo unspecified), the Activity result was “Non-Toxic” in data set [1]; “Tde” in the data set with A549 [2]; “Tde” with A549 [3]; 8.15% with A549 [4]; “Tde” in the data set with A549 [5]; 59.58% in the data set with A549 [9]. In addition, the Activity in the data set on A549 [10] is 62.75%; in the data set on A549 [13], “Tde”. Also, the result (in data set [6]; in data set [7]; in the data set on A549 [11]; in the data set on A549 [12]) was inactive. The outcome in [8] was Active.
